Compound activity (PubChem)
MEKK2 WT-MEK5 = raises or lowers MEK5 binding to wildtype human MEKK2 PB1 domain | 290,000 tested, 1.1% active | AID 1531 | binding response (% of control), % at 10 µM | Q9Y2U5 | bead flow cytometry, Alexa488-MEK5 binding to MEKK2 WT; actives lie on both sides; in the data active = binding response below about 67% or above about 130%
MEKK3 PB1 HTS = modulators (inhibitors or enhancers) of MEK5 binding to human MEKK3 PB1 domain | Q99759 | bead-based flow cytometry, Alexa488-MEK5 binding to MEKK3; actives lie on both sides; 0 = blocked by unlabeled MEK5, 100 = vehicle | binding response (% of control), % at 10 µM | 290,000 tested, 1.4% active | AID 1529;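 active = binding response more than 3 SD above or below the average of its plate-row segment, actives on both sides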;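 note: Alexa488 bead fluorescence after subtracting the streptavidin-only scavenger bead signal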
Target sequence (Q99759 whole entry, looked up, the tested form may be a part): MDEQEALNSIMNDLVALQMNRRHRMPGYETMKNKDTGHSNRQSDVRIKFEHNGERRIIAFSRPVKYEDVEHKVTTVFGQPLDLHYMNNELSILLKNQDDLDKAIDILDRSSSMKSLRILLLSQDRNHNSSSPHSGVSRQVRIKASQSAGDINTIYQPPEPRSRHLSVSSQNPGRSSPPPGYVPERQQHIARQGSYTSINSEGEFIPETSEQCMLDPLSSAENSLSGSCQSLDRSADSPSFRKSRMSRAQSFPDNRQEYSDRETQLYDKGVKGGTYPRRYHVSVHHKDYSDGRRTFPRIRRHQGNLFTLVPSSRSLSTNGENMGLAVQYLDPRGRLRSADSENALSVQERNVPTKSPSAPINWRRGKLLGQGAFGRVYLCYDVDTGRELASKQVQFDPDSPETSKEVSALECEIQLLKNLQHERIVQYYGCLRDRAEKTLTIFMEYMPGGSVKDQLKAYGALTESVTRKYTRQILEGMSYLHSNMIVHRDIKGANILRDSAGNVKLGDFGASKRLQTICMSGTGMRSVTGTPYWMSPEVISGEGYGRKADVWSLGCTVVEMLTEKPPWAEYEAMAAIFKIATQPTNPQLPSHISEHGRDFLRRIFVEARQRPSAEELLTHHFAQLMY
Lipid droplet = modulators of hepatic lipid droplet formation | AML12 mouse hepatocytes, oleate lipid droplets, BODIPY imaging | inhibition, % at 6.5 µM | 240,000 tested, 0.4% active | AID 1656;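 active = lipid droplet intensity inhibited by at least 50%, with more than 500 cells counted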
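Assay system: AML12 mouse liver cells | Compound: 6.5 µM single-point dosing | Schedule: Overnight exposure | Technique: Fluorescence imaging, 20x objective, two fields per well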
MEKK2mut PB1 HTS = signal of MEK5 binding to mutant human MEKK2 PB1 domain | bead flow cytometry, Alexa488-MEK5 binding to MEKK2 mutant | percent response, % at 10 µM | 290,000 tested, 0.35% active; in the data active = percent response above about 24%, passing the limit was not always enough
MEKK2wt confirm = raises or lowers MEK5 binding to wildtype human MEKK2, retest; shares compounds with MEKK3 PB1 HTS; binding response (% of control), % at 10 µM; AID 1892; 5,900 tested, 2.4% active; bead flow cytometry, Alexa488-MEK5 binding to MEKK2 WT; actives lie on both sides; in the data active = binding response below about 16% or above about 210%; inactive = in between
MEKK2mut confirm = signal of MEK5 binding to mutant human MEKK2, retest | percent response, % at 10 µM | bead flow cytometry, Alexa488-MEK5 binding to MEKK2 mutant | 5,900 tested, 2% active | shares compounds with MEKK3 PB1 HTS | AID 1893; in the data active = percent response mostly above about 71%, no sharp cut-off; inactive = mostly below about 38%;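 note: higher means compound restores mutant binding toward wildtype level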
MEKK3-MEK5 inh = MEKK3-MEK5 PB1 inhibition, single concentration confirmation; shares compounds with MEKK3 PB1 HTS; bead flow cytometry, Alexa488-MEK5 binding to MEKK3; active compounds read low; binding response (% of control), % at 10 µM; 5,900 tested, 1.8% active; AID 1894;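 active = binding response below 72% of control, or above a set upper limit, though filed actives all read lower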;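 note: lower values mean stronger disruption of MEK5 binding to MEKK3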
Of the large screens only hits and unclear results are named; the others gave an inactive call (follow-up assays come after a bar, where shown); [ ] = remark or other dose. Sampled rows, rich in hits. Any-hit rate of the full collection: about 2.6%.

CCc1ccc(N(C(=O)CCC(=O)Nc2cc(C)on2)C(C(=O)NC(C)(C)C)c2ccc(OC)cc2)cc1 (stereo not drawn)	none
O=C(CCSCc1cccc(Cl)c1)NC1CCCC1	none
O=C(NCc1ccc(N2CCCC2=O)cc1)Nc1ccccc1	none
CC(/C=C/c1ccco1)=N\NC(=O)C(O)c1ccccc1 (stereo not drawn)	MEKK3 PB1 HTS 133 | MEKK2wt confirm inactive | MEKK2mut confirm inactive | MEKK3-MEK5 inh inactive
COc1ccc(S(=O)(=O)N2CCC(n3cnc4cc(C(F)(F)F)ccc43)CC2)cc1	MEKK3 PB1 HTS 126 (no result: Lipid droplet) | MEKK2wt confirm inactive | MEKK2mut confirm inactive | MEKK3-MEK5 inh inactive
CCS(=O)(=O)N1CCN(CC2CC3C=CC2C3)CC1 (stereo not drawn)	none
O=C1C=CC(=O)N1CCCCCCN1C(=O)C=CC1=O	MEKK2mut PB1 HTS 62 | MEKK2wt confirm inactive | MEKK2mut confirm inactive | MEKK3-MEK5 inh inactive
CCC(C)NC(=O)c1ccc(C)c(NC(=O)C2=C(C)OCCS2)c1 (stereo not drawn)	none
NC(N)=N/N=C/c1ccc(OCc2ccccc2Cl)cc1	MEKK2 WT-MEK5 208, MEKK2mut PB1 HTS 49 (no result: Lipid droplet) | MEKK2wt confirm 209 | MEKK2mut confirm inactive | MEKK3-MEK5 inh inactive
O=C(CCC1CCCCC1)NCCN1C2=NC[C@@H](Cc3ccccc3)N2C[C@H]1Cc1ccc(O)cc1	MEKK2 WT-MEK5 149 | MEKK2wt confirm inactive | MEKK2mut confirm inactive | MEKK3-MEK5 inh inactive
CCOc1ccccc1N1CCN(C(=O)c2ccc(OCC(=O)N3CCOCC3)c(OC)c2)CC1	none
Cc1ccc(C(=O)N[C@H](C(=O)OCC(=O)NC2CCS(=O)(=O)C2)C(C)C)cc1 (stereo partly drawn)	MEKK3 PB1 HTS 132 | MEKK2wt confirm inactive | MEKK2mut confirm inactive | MEKK3-MEK5 inh inactive
COC(=O)c1c(C)oc(C)c1S(=O)(=O)Nc1ccccc1	MEKK3 PB1 HTS 132.0 | MEKK2wt confirm inactive | MEKK2mut confirm inactive | MEKK3-MEK5 inh inactive
CC(=O)c1cccc(NC(=O)CN2CCc3cc4c(cc3C2C)OCCCO4)c1 (stereo not drawn)	none
CN1CCc2c(sc3nc(SCC(N)=O)n(-c4ccc(Cl)cc4)c(=O)c23)C1	none
CN(C)C(CNc1ncccn1)c1ccccc1 (stereo not drawn)	none
CCOc1ccc(NC(=O)CCN2CCN(S(=O)(=O)c3cc(Cl)ccc3OC)CC2)cc1	none
CCCn1c(SCC(=O)N2c3ccccc3Sc3ccccc32)nc2ccccc21	MEKK3 PB1 HTS 150.0 | MEKK2wt confirm inactive | MEKK2mut confirm inactive | MEKK3-MEK5 inh inactive
Cc1ccccc1OCCNc1cc(N2CCNCC2)ccc1[N+](=O)[O-]	MEKK2 WT-MEK5 162.0 | MEKK2wt confirm inactive | MEKK2mut confirm inactive | MEKK3-MEK5 inh inactive
CC1CCC2C(=O)N(c3ccccc3OC(=O)c3ccccc3F)C(=O)C2C1 (stereo not drawn)	MEKK3 PB1 HTS 143 | MEKK2wt confirm inactive | MEKK2mut confirm inactive | MEKK3-MEK5 inh inactive
Fc1ccc(-[n+]2nc(Nc3ccccc3)sc2-c2c3ccccc3cc3ccccc23)cc1	MEKK2mut PB1 HTS 31 | MEKK2wt confirm inactive | MEKK2mut confirm inactive | MEKK3-MEK5 inh inactive
Cc1onc(-c2ccccc2)c1C(=O)Nc1sc2c(c1C(N)=O)CCC2	MEKK2 WT-MEK5 2.0[inhibitor], MEKK3 PB1 HTS 2.0[inhibitor] (no result: Lipid droplet) | MEKK2wt confirm inactive | MEKK2mut confirm inactive | MEKK3-MEK5 inh inactive
Cc1[nH]n(-c2ccccc2)c(=O)c1/C=N/NC(=O)COc1ccccc1[N+](=O)[O-]	MEKK3 PB1 HTS 158 | MEKK2wt confirm inactive | MEKK2mut confirm inactive | MEKK3-MEK5 inh inactive
CC1CCN(CCCNC(=O)c2ccc(Cn3c(=S)[nH]c4ccc(Br)cc4c3=O)cc2)CC1	MEKK2 WT-MEK5 166.0 | MEKK2wt confirm inactive | MEKK2mut confirm inactive | MEKK3-MEK5 inh inactive
O=C(Nc1ccccc1)Nc1cccc(C(F)(F)F)c1	none
COc1ccc2nc(C)cc(N/N=C/c3ccc(F)cc3)c2c1	MEKK2 WT-MEK5 160.0, MEKK3 PB1 HTS 69.0[inhibitor], MEKK2mut PB1 HTS 59.0 (no result: Lipid droplet) | MEKK2wt confirm 211.0 | MEKK2mut confirm inactive | MEKK3-MEK5 inh inactive
CCOC(=O)C1CCN(C(=O)CCc2ccc(S(=O)(=O)NC(C)C)cc2)CC1	none
CCCCCc1cc(=O)oc2c(C(CCN3CCCC(C)C3)c3ccc4c(c3)OCO4)c(OC)cc(OC)c12 (stereo not drawn)	MEKK2 WT-MEK5 302.0, MEKK3 PB1 HTS 122.0, MEKK2mut PB1 HTS 74.0 | MEKK2wt confirm 270.0 | MEKK2mut confirm 109.0 | MEKK3-MEK5 inh inactive
COc1ccc(/C(C)=N/NC2=NCCN2)cc1Cl	none
COC(=O)CCC(=O)OC1(C)C(=O)C2=CN(C3CC3)C(c3ccc(OC)cc3)=CC2=C(Br)C1=O (stereo not drawn)	MEKK2 WT-MEK5 2.0[inhibitor] (no result: Lipid droplet) | MEKK2wt confirm inactive | MEKK2mut confirm inactive | MEKK3-MEK5 inh inactive
CCc1cccc2c(N=O)c(O)[nH]c12	MEKK3 PB1 HTS 136 | MEKK2wt confirm inactive | MEKK2mut confirm inactive | MEKK3-MEK5 inh inactive
COc1cc(C(=O)NCCN2C(=O)S/C(=C\c3ccc(F)cc3)C2=O)ccc1OCC(=O)N1CCOCC1	none
Cc1ccc(C)c(C(C)NC(=O)C2C3CCC(O3)C2C(=O)O)c1 (stereo not drawn)	none (no result: Lipid droplet)
COc1ccc(C[C@H]2CN3C(=NC[C@@H]3C)N2CCNC(=O)CCC2CCCCC2)cc1	none
O=C(CCc1nc(-c2ccccc2F)no1)NC1CCN(Cc2ccccc2)CC1	MEKK2mut PB1 HTS 24 (no result: Lipid droplet) | MEKK2wt confirm inactive | MEKK2mut confirm inactive | MEKK3-MEK5 inh inactive
CC(/C=N/n1c(-c2ccco2)n[nH]c1=S)=C\c1ccccc1	MEKK3 PB1 HTS 134 | MEKK2wt confirm inactive | MEKK2mut confirm inactive | MEKK3-MEK5 inh inactive
COc1ccc(CNC(=O)C2=CC(c3ccc(C)cc3)=NS(=O)(=O)N2C)cc1	none
N=C1S/C(=C\c2ccccc2)C(=O)N1c1ccc(F)cc1	MEKK3 PB1 HTS 138.0 | MEKK2wt confirm inactive | MEKK2mut confirm inactive | MEKK3-MEK5 inh inactive
COC(=O)C1=C(C)NC(C)=C(C(=O)OCC2CCCO2)C1c1cccc(Br)c1 (stereo not drawn)	none
COc1cc(/C=C2\SC(=S)N(Nc3ncc(C(F)(F)F)cc3Cl)C2=O)ccc1O	MEKK2 WT-MEK5 62[inhibitor] | MEKK2wt confirm inactive | MEKK2mut confirm inactive | MEKK3-MEK5 inh inactive
Cc1ccc(OCC(O)CNC2CCCC2)c(C)c1 (stereo not drawn)	none
COc1ccc(CNc2nc3ccccc3n2CCN2CCCCC2)cc1	none
CCc1ccc(NC(=O)CO/N=C(\C)c2cc3ccccc3o2)cc1	MEKK3 PB1 HTS 136 | MEKK2wt confirm inactive | MEKK2mut confirm inactive | MEKK3-MEK5 inh inactive
Cc1cc(Nc2ccccc2)nc(NCc2ccccc2)n1	MEKK2 WT-MEK5 167, MEKK2mut PB1 HTS 67 | MEKK2wt confirm inactive | MEKK2mut confirm inactive | MEKK3-MEK5 inh inactive
